Published values from different studies.
Protocols differ between the studies behind these lines.
lecA: PA-I galactophilic lectin (lecA, Pseudomonas aeruginosa, UniProt Q05097)
ADH1 W83R: ADH1 (Saccharomyces cerevisiae, UniProt P00330, W83R)
Chymotrypsinogen A: Chymotrypsinogen A (Bos taurus, UniProt P00766)

O=C(CCCCn1cc(CCN2CCN(c3cc4c(cc3F)c(=O)c(C(=O)O)cn4C3CC3)CC2)nn1)Nc1ccc(S[C@@H]2O[C@H](CO)[C@H](O)[C@H](O)[C@H]2O)cc1
Ki (lecA; ligand displacement; FP): 2.7 µM

OCC(F)(F)F
Ki (ADH1 W83R; enzyme activity; inhibitor): 980 µM

CCCC[C@H](NC(=O)[C@H](CCC(N)=O)NC(=O)[C@H](CO)NC(=O)[C@H](CO)NC(=O)CCCCCN)C(=O)N[C@@H](CC(C)C)B(O)O
Ki (Chymotrypsinogen A; enzyme activity; inhibitor; fluorescence): 0.138 µM

NC(=O)C1=CN([C@@H]2O[C@H](COP(=O)(O)OP(=O)(O)OC[C@H]3O[C@@H](n4cnc5c(N)ncnc54)[C@H](O)[C@@H]3O)[C@@H](O)[C@H]2O)C=CC1
Ki (ADH1 W83R; enzyme activity; inhibitor): 24 µM

CCCC[C@H](NC(=O)[C@H](CCC(N)=O)NC(=O)[C@H](CO)NC(=O)C[C@@H](Cc1ccc2ccccc2c1)NC(=O)CCCCCN)C(=O)N[C@@H](Cc1ccccc1)B(O)O
Ki (Chymotrypsinogen A; enzyme activity; inhibitor; fluorescence): 0.00721 µM

Cc1ccc2c(c1)c1c3n2CCNC3CCC1 (centres unmarked)
Ki (Amine oxidase [flavin-containing] A (Maoa, Rattus norvegicus, UniProt P21396); enzyme activity; inhibitor; pH 7.5): 0.77 µM

[N-]=[N+]=NCCCCC(=O)Nc1ccc(S[C@@H]2O[C@H](CO)[C@H](O)[C@H](O)[C@H]2O)cc1
Ki (lecA; ligand displacement; FP): 3.67 µM

CCCC[C@H](NC(=O)[C@H](CCCCN)NC(=O)[C@H](CO)NC(=O)[C@H](CO)NC(=O)OCc1ccccc1)C(=O)N[C@@H](CCCBr)B(O)O
Ki (Chymotrypsinogen A; enzyme activity; inhibitor; fluorescence): 0.197 µM

[N-]=[N+]=NCCCC(=O)Nc1ccc(S[C@@H]2O[C@H](CO)[C@H](O)[C@H](O)[C@H]2O)cc1
Ki (lecA; ligand displacement; FP): 4.01 µM

CCCC[C@H](NC(=O)[C@H](CCC(N)=O)NC(=O)[C@H](CO)NC(=O)[C@H](Cc1ccccc1)NC(=O)CCCCCN)C(=O)N[C@@H](Cc1ccccc1)B(O)O
Ki (Chymotrypsinogen A; enzyme activity; inhibitor; fluorescence): 0.000135 µM

NC(=O)C1=CN([C@@H]2O[C@H](COP(=O)(O)OP(=O)(O)OC[C@H]3O[C@@H](n4cnc5c(N)ncnc54)[C@H](O)[C@@H]3O)[C@@H](O)[C@H]2O)C=CC1
Ki (ADH1 (Saccharomyces cerevisiae, UniProt P00330, H49E); enzyme activity; inhibitor): 12 µM

CCn1c(-c2nc3cc(C(=O)N4CCC[C@@H](N)C4)cc(OC)c3n2C)cc2cccnc21
Ki (Protein-arginine deiminase type-3 (PADI3, Homo sapiens, UniProt Q9ULW8); enzyme activity; inhibitor): 925 µM

O=C(CCCCn1cc(CN2CCN(c3cc4c(cc3F)c(=O)c(C(=O)O)cn4C3CC3)CC2)nn1)Nc1ccc(S[C@@H]2O[C@H](CO)[C@H](O)[C@H](O)[C@H]2O)cc1
Ki (lecA; ligand displacement; FP): 3.27 µM

O=[N+]([O-])c1ccc(O[C@@H]2O[C@H](CO)[C@H](O)[C@H](O)[C@H]2O)cc1
Ki (lecA; ligand displacement; FP): 26.9 µM
